Bioassay records: PubChem BioAssay, several laboratories
In the library only some 2% were active in any assay of this set; here they are far more common.
NR2E3 ag-1 = activates human NR2E3 receptor | CHO-S Gal4-NCOR/VP16-NR2E3 two-hybrid, luciferase | inhibition of corepressor binding, % at 3.98 µM | 360,000 tested, 0.35% active | AID 602229;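 active = inhibition above the mean of all tested compounds plus 3 SD, cut at about 70% in these data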;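 also: higher means lower luciferase signal from less NR2E3 corepressor binding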
Neddylation inh = inhibitors of human cullin neddylation | TR-FRET cullin neddylation, biochemical | calls only at 25 µM | 360,000 tested, 0.58% active | AID 651699; in the data active = inhibition above about 36%
NR2E3 ag-2 = NR2E3 (human) agonism; inhibition of corepressor binding, % at 4.78 µM; 320,000 tested, 0.12% active; Q9Y5X4; GST-NR2E3/biotin-RetCOR TR-FRET, 1536-well;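 active = percent inhibition above the cutoff of mean plus 3 SD of all tested compounds, set per screening campaign, cut at about 20% in these data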
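Assay system: NR2E3–RetCOR corepressor complex. Quantity: 1.35 nM GST-NR2E3. Buffer or medium: pH 7.5 Tris-based buffer. Reagent: biotinylated RetCOR corepressor at 7 nM final. Schedule: 5 h at 4 °C. Detection: TR-FRET, emission read at 617 and 671 nm. Replicates: one well per compound, singlicate testing.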
Rev-erbA mod = modulators of human Rev-erb alpha DNA binding; AID 1259318; Rev-erbα–FITC-DNA binding, fluorescence polarization, 90 min; activity, % at 10 µM; P20393; 370,000 tested, 0.79% active;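 active = activity above about 14%, limit read from the data; passing the limit was not always enough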
Target sequence (P20393 whole entry, looked up): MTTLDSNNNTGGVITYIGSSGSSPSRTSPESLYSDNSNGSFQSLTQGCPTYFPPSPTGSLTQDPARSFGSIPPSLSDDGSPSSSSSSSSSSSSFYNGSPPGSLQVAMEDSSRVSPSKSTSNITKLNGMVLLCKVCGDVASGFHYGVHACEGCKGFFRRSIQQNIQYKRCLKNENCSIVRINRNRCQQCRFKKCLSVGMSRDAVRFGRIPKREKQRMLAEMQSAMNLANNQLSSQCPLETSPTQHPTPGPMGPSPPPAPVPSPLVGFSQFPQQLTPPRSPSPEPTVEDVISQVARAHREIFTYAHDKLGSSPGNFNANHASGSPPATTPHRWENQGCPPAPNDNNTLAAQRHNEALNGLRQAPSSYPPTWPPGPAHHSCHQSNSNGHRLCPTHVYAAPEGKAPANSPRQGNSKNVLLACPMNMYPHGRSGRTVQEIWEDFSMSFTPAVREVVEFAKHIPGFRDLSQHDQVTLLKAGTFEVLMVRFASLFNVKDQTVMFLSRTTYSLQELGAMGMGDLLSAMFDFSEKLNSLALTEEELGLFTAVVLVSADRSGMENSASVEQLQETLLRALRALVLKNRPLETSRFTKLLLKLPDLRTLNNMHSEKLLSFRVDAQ
PG9 binder = small molecules binding HIV-1 gp120 antibody PG9 | TR-FRET gp120-PG9 antibody binding | inhibition, % at 6.7 µM | 360,000 tested, 0.43% active | AID 624416; in the data active = inhibition above about 8.5%
NR1D1 mod conf = Rev-erb alpha (human) modulation, hit confirmation; activation, % at 25 µM; Rev-erb alpha FITC-DNA binding, fluorescence polarization, 90 min; shares compounds with Rev-erbA mod; AID 1259319; 3,000 tested, 61% active;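 active = activation at or above a set limit, or at least 3 SD above the negative control mean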
RORg DNA counter = RORgamma DNA-binding activity, dose-response counter-screen; shares compounds with Rev-erbA mod; purified RORgamma protein-FITC-DNA binding, fluorescence polarization; 910 tested, 8% active; IC50, µM;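 active = Compounds whose fitted half-maximal concentration for disrupting protein-DNA binding is below 10 micromolar; the record names Rev-erb in its text, so the target is in doubt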
Of the large screens only hits and unclear results are named; the others gave an inactive call (follow-up assays come after a bar, where shown).

CCOC(=O)c1sc(=NC(=O)c2ccc(C)c(C)c2)n(C)c1C	none
Cc1ccc(C)c(NC(=O)CCC(=O)NNS(=O)(=O)c2ccc(Cl)cc2)c1	none
COC(=O)C12C=C3CC(c4ccc(C(F)(F)F)cc4)=C3C(=O)N1Cc1[nH]c3ccccc3c1C2 (stereo not given)	none (no result: NR2E3 ag-1, Neddylation inh, NR2E3 ag-2, PG9 binder)
CCN(c1ccc(NC(=O)COC(=O)c2cc3ccccc3oc2=O)cc1)C(C)C	none
Cc1nc(SCc2nc3c(F)cccc3[nH]2)c2oc3ccccc3c2n1	Rev-erbA mod 30 (no result: NR2E3 ag-2) | NR1D1 mod conf 39 | RORg DNA counter inactive
COc1ccc(NC(=S)Nc2cc(C)cc(C)n2)cc1OC	Rev-erbA mod 22 | NR1D1 mod conf inactive
CN(Cc1ccc(Cl)cc1)C(c1cc2ccccc2o1)c1nnnn1C(C)(C)C (stereo not given)	none (no result: NR2E3 ag-2)
COc1ccc(-c2oc3ncnc(NCCCN4CCOCC4)c3c2-c2ccc(OC)cc2)cc1	none (not shown: Neddylation inh)
Cc1ccc(C(=O)/C=C/c2cc(C#N)n(C)c2C)cc1	none
COc1cccc(NC(=O)C2CCCN2C(=O)NC2CCC(C)CC2)c1 (stereo not given)	none (no result: NR2E3 ag-1, Neddylation inh, NR2E3 ag-2, PG9 binder)
CS(=O)(=O)c1ccccc1C(=O)Nc1ccccc1Cc1ccccc1	none
COC(=O)c1cc(=O)nc(NN=Cc2ccco2)s1	none (no result: NR2E3 ag-2)
COc1ccc([C@H]2C[C@H](O)[C@@H](n3cc(-c4ccc(F)cc4)nn3)CN2CC2CCCCC2)cc1	none (no result: NR2E3 ag-2)
CC(C)C[C@@H]1NC(=O)[C@H](Cc2ccccc2)N(C)C(=O)[C@H](C)NC(=O)c2ccccc2NC(=O)[C@H](Cc2ccc(O)cc2)N(C)C1=O	none
CCc1cc2c(C)cc(C)cc2nc1SCC(=O)Nc1cc(C)on1	Rev-erbA mod 97 | NR1D1 mod conf 19
CCOc1cc(/C=C2/C(=N)N3C=CSC3=NC2=O)ccc1OCCCOc1ccccc1C	Rev-erbA mod 18 (not shown: Neddylation inh) | NR1D1 mod conf inactive
CN(CCc1ccccc1)C(=O)c1ccc2c(c1)ncn2C1CCCCC1	none (no result: NR2E3 ag-1, Neddylation inh, NR2E3 ag-2, PG9 binder)
c1ccc(Sc2cnc3ccccc3n2)cc1	Rev-erbA mod 19.5 | NR1D1 mod conf 21.6
CCOc1ccc(NC(=O)c2ccc(NC(=O)c3cn4c5c(c(N6CCN(C)CC6)c(F)cc5c3=O)OCC4C)cc2)cc1 (stereo not given)	Rev-erbA mod 70.2 | NR1D1 mod conf 40.6
COC(=O)c1cc(C#N)c(NCc2ccc(Cl)cc2Cl)nc1C	Rev-erbA mod 24 | NR1D1 mod conf inactive
CCn1c2ccccc2c2cc(C3C(C#N)=C(C)NC(C)=C3C#N)ccc21	Rev-erbA mod 102 | NR1D1 mod conf 63 | RORg DNA counter inactive
C[C@H]1CCC[C@]2(O[C@H](CCO)C[C@H](O)[C@H]2O)O1	none
Cc1c(C(=O)Nc2cccc(S(=O)(=O)N3CCOCC3)c2)oc2ccc(Br)cc12	Rev-erbA mod 16 (no result: NR2E3 ag-2) | NR1D1 mod conf inactive
CCNc1nc(OC)nc(N(OC)S(=O)(=O)c2ccc(C)cc2)n1	none
Cc1ccc2c(c1)sc(=NC(=O)c1cccs1)n2C	Rev-erbA mod 43 | NR1D1 mod conf inactive
CCCN1C=CC(=C/C=C(\C#N)C(=O)OCC)C=C1	none (no result: NR2E3 ag-1, Neddylation inh, Rev-erbA mod, PG9 binder)
CCOc1ccc(NC(=O)CNC(=O)c2nn(-c3ccc(OC)cc3)c(=O)c3ccccc23)cc1	Rev-erbA mod 32 (not shown: Neddylation inh) | NR1D1 mod conf inactive
